Square brackets hold non-standard residues; d marks the D form. Side chains are listed from the residue outwards. Peptide text beside a SMILES is read from it. * marks the point of attachment. X1 = O=C(CCS[C@@H]1O[C@H](CO)[C@H](O)[C@H](O)[C@H]1O)*; βGal = OC[C@H]1O[C@@H](*)[C@H](O)[C@@H](O)[C@H]1O; Mpa = O=C(O)CCS
Key:
[1] = molecular target: T1, P. aeruginosa lectin LecA (Pseudomonas aeruginosa, UniProt Q05097); test: Isothermal titration calorimetry; assay type: binding; conditions: for n′ (stoichiometry, number of occupied lectin galactose binding sites per dendrimer) / ΔH / −T ΔS / r.p./n = (Kd(D-galactose)/Kd(ligand))/n: ITC; for n′ (stoichiometry, number of occupied lectin galactose binding sites per dendrimer) / ΔH / −T ΔS: 0.1 M Tris base, pH 7.5, 25 mM CaCl2, 25 °C, average of two independent runs; for r.p./n = (Kd(D-galactose)/Kd(ligand))/n: relative to D-galactose, per galactose residue
T1 sequence (Q05097 1-122): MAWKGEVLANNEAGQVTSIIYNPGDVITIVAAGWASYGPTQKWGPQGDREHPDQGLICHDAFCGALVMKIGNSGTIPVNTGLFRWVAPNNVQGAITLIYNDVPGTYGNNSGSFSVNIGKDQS

[2] = molecular target: T1, P. aeruginosa lectin LecA; test: Hemagglutination inhibition assay; assay type: biochemical; conditions: relative to D-galactose
How it was run: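 Twofold serial dilutions of test compound were preincubated with LecA for 30 min at 4 °C. Rabbit erythrocytes (5 % solution in PBS) were then added and incubated 1 h at RT. MIC was taken as the highest dilution giving complete inhibition of hemagglutination.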

Structure (SMILES)	n′ (stoichiometry, number of occupied lectin galactose binding sites per dendrimer) [1]	ΔH [1]	−T ΔS [1]	r.p./n, relative potency per galactose residue = (MIC(D-galactose)/MIC(ligand))/n [2]	Kd [1]	r.p./n = (Kd(D-galactose)/Kd(ligand))/n [1]
O=C[C@H](O)[C@@H](O)[C@@H](O)[C@H](O)CO [D-galactose]	1.1±0.1	-8.4 ± 0.1 kcal/mol	2.3 ± 0.4 kcal/mol			
CC[C@H](C)[C@H](NC(=O)[C@H](CCCCN)NC(=O)[C@H](Cc1ccccc1)NC(=O)[C@H](CCCCNC(=O)[C@H](CC(C)C)NC(=O)[C@@H]1CCCN1C(=O)[C@H](CCCCN)NC(=O)CCS[C@@H]1O[C@H](CO)[C@H](O)[C@H](O)[C@H]1O)NC(=O)[C@H](CC(C)C)NC(=O)[C@@H]1CCCN1C(=O)[C@H](CCCCN)NC(=O)CCS[C@@H]1O[C@H](CO)[C@H](O)[C@H](O)[C@H]1O)C(N)=O [GalBG1] ([Mpa](βGal)KPLK([Leu-Pro-Lys-X1])FKI-NH2)	2.5±0.3	-8.3 ± 0.4 kcal/mol	0.7 ± 0.4 kcal/mol	2.5	2100 ± 1000 nM	20.5
CC(C)S[C@@H]1O[C@H](CO)[C@H](O)[C@H](O)[C@H]1O [IPTG, isopropyl-β-thiogalactoside]	1.1±0.1	-8.9 ± 0.5 kcal/mol	2.8 ± 0.5 kcal/mol	2.8		2.7
O=[N+]([O-])c1ccc(O[C@@H]2O[C@H](CO)[C@H](O)[C@H](O)[C@H]2O)cc1 [NPG, p-nitrophenyl-β-galactoside]	0.9±0	-10.0 ± 0.1 kcal/mol	3.4 ± 0.1 kcal/mol	5.7		6.2

Reference: article PMC3262149 (Angewandte Chemie (International Ed. in English), 2011)
